Many of the other results were omitted from the sample, so hits are more common in it than they were.
NALP1 yeast inh = NALP1 inhibition | inhibition, % at 10 µM | hit rate 0.61% among 280,000 | S. cerevisiae NALP1/ASC/caspase-1 growth, X-gal OD620, 72 h | AID 2071; in the data active means inhibition mostly above about 24%, no sharp cut-off; inactive means mostly below about 32%
PolyA inhibitor = yeast polyadenylation inhibition. S. cerevisiae SKY197-pL101 polyadenylation reporter, beta-gal luminescence; efflux-impaired pdr1/pdr3 knockout yeast; score 100 = 6 SD above DMSO. activity score, % at 12 µM. hit rate 0.02% among 300,000. AID 1875;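 active means lowest replicate activity score at least 50, where 100 means six control SD above control mean; inconclusive means lowest score under 50 but half or more replicates reach 50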;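 further: yeast exposed to compound for 9 h at 30 °C; higher score means more reporter readthrough which indicates perturbed polyadenylation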
L major viab = Leishmania major promastigote growth inhibition. Leishmania major promastigotes, resazurin fluorescence viability. inhibition, % at 10 µM. hit rate 9% among 200,000; in the data active means inhibition above about 50%;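 further: promastigotes grown with compound for 44 hours at 28 °C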
T cruzi repl = T. cruzi replication inhibition. T. cruzi beta-gal in NIH3T3, luminescence, 90 h. inhibition, % (concentration not given with the values). hit rate 1.4% among 300,000. AID 1885;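 active means mean inhibition across valid replicates above about 55%, limit read from the data; inconclusive means mean below that limit but half or more replicates reach it; inactive means mean below it, under half of replicates reach it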;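 further: signal also drops with host cell toxicity which is not excluded here; 0% = plate median of DMSO wells and 100% = zero luminescence signal; higher percent means less beta-gal luminescence so fewer parasites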
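Incubation – ≥90 h infection period, 3 h prior cell attachment · System – NIH/3T3 fibroblasts plus reporter T. cruzi · Doses – compound pinned at 50 nL/well, DMSO · Read-out basis – percent inhibition of parasite-derived β-gal signal · Signal – luminescent β-galactosidase signal after 60 min lysis · Also added – 5000 T. cruzi trypomastigotes/well · Medium – Low-serum DMEM with 2% FBS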
NLRP3 yeast inh = blocks the NALP3 inflammasome reconstituted in yeast; hit rate 0.39% among 330,000; inhibition, % at 10 µM; Yeast reconstituted NLRP3/ASC/caspase-1, beta-gal luminescence, 24 h;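 active means inhibition of 50% or more; inactive means inhibition below 50%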;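 further: plate controls were induced DMSO wells for no effect and uninduced yeast grown without galactose for full effect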
Calb FLC = C. albicans growth modulation with fluconazole | C. albicans CaCi-2 + fluconazole, Alamar Blue growth, 48 h | growth inhibition, % (concentration not given with the values) | hit rate 0.57% among 300,000;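 active means growth inhibition above about 58% in most replicates, limit read from the data, passing the limit was not always enough; inconclusive means exactly half the replicates above a set limit; inactive means most replicates below a set limit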;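 further: all wells also contain fluconazole at 8 µg/ml as a sub-toxic cotreatment; 0% = median of DMSO wells and 100% = median of geldanamycin control wells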
Numbers without * were called inactive; ? = inconclusive; nt = no result shown.

SMILES	NALP1 yeast inh	PolyA inhibitor	L major viab	T cruzi repl	NLRP3 yeast inh	Calb FLC
CCN1CCN(c2nc(N)c([N+](=O)[O-])c(Nc3ccc(C)c(C)c3)n2)CC1	26	-8	60*	42	21	13
COc1ccc(NS(=O)(=O)c2cccc(C(=O)N/N=C(\C)c3ccncc3)c2)cc1	7	9	59*	-9	8	0
COc1cccc(Nc2nc(-c3cccs3)nc3ccccc23)c1	26	-32	99*	37	11	22
CN(CCN1CCc2ccccc2C1)Cc1nc(-c2ccc3c(c2)OCO3)no1	4	25	9	30	3	-18
CCn1cc(C(=O)Nc2ccccc2)c(=O)c2ccc(C)nc21	-2	-8	-3	7	1	12
CCc1ccc(OCC(=O)NC(NC(=S)Nc2ccccc2C)C(Cl)(Cl)Cl)cc1 (configuration not stated)	24	?	36	55*	12	4
Cn1c(=O)c2c(=O)cc(N)[nH]c2n(C)c1=O	4	4	nt	-4	0	9
Cc1ccc(C)c(Oc2cc(NC(=O)CCCn3nc(C)c([N+](=O)[O-])c3C)cc([N+](=O)[O-])c2)c1	15	-3	7	52	7	0
CN(c1ccc(C(=O)NC2CCCCC2)cc1)S(=O)(=O)c1ccccc1	6	-1	nt	-4	12	6
CCCCCn1nc(C(=O)N(CC)c2c(N)n(CCCC)c(=O)[nH]c2=O)c2ccccc2c1=O	nt	nt	nt	nt	-3	nt
CC(=O)c1ccc(NC(=O)Cn2nc(C)c([N+](=O)[O-])c2C)cc1	14	-1	17	6	8	0
CS(=O)(=O)N(CC(=O)N1CCN(c2ccccc2)CC1)c1cc(C(F)(F)F)ccc1Cl	1	7	-7	14	13	12
CC(C)CC(c1nnnn1C1CCCCC1)N1CCN(c2ncccn2)CC1 (configuration not stated)	-9	-36	63*	11	3	-18
CCn1cnc2c(cnn2-c2ccccc2)c1=O	36*	-5	-1	-11	19	2
CCN(Cc1ccccc1)S(=O)(=O)c1cc(C(=O)NC2CCCCCC2)ccc1OC	23	5	95*	-5	17	27
CC(=O)NC(=S)NNC(=O)COc1ccc(Br)cc1	-12	nt	87*	nt	nt	nt
O=C(CC1NCCNC1=O)Nc1ccc(Cl)c(Cl)c1 (configuration not stated)	32	21	-6	-7	9	-2
Cn1c(SCC(=O)N2c3ccccc3CCc3ccccc32)nnc1-c1cc2ccccc2cc1O	9	8	98*	5	nt	10
Fc1cccc2sc(Nc3nc4cc5c(cc4s3)OCO5)nc12	9	10	60*	20	19	-2
Cc1ccc2nc(NC(=S)NC(=O)c3cccs3)sc2c1	-7	-19	59*	6	14	-5
N#Cc1ncc(Cc2ccccc2)nc1C#N	21	-14	nt	24	27	-3
O=C(O)c1ccc(CNCc2cccc(Cl)c2)cc1	12	-5	-2	-3	18	-16
COc1ccc(-c2nnn(CC(=O)NC3CCCc4ccccc43)n2)cc1OC (configuration not stated)	42*	18	5	-6	7	7
Cc1ccc(C2(CCNS(=O)(=O)c3ccc(C)cc3)CCOC(C(C)C)C2)cc1 (configuration not stated)	5	1	63*	6	-4	-12
CC1=N/C(=C\c2ccc([N+](=O)[O-])cc2)C(=O)N1c1ccc(Br)c(C)c1	11	16	0	24	21	-1
SMILES	NALP1 yeast inh	PolyA inhibitor	L major viab	T cruzi repl	NLRP3 yeast inh	Calb FLC
N#Cc1nc(-c2ccco2)oc1NCc1cccnc1	20	8	-1	7	14	9
CC(C)CC(c1nnnn1C(C)(C)C)N1CCN(Cc2ccccc2)CC1 (configuration not stated)	-4	7	30	-5	8	-1
O=C(O)Cc1ccc(Oc2ncc(C(F)(F)F)cc2Cl)cc1	2	-12	-16	-9	23	0
Cc1ccccc1N=C(NOCc1ccc(Cl)cc1Cl)c1nonc1N	40*	-21	13	?	13	-21
Cc1cc(C)c(NC(=O)CNC(=O)COC(=O)CNC(=O)c2ccc(Cl)cc2Cl)c(C)c1	nt	-2	nt	-5	19	-1
CC(C)Oc1ccc(C(=O)Nc2ncn[nH]2)cc1	-2	11	nt	-7	2	-10
CCC1=NN(C(=O)c2ccc(Cl)cc2)C(O)(c2ccccc2)C1 (configuration not stated)	-5	9	nt	10	33	-52
O=C(NCC1CCCO1)c1cc2n(n1)C(C(F)(F)F)CC(c1ccc(Br)cc1)N2 (configuration not stated)	-3	12	0	-16	-5	93*
Cc1ccc(C)c(NC(=S)NNC(=O)c2cc3c(s2)CCC(C)C3)c1 (configuration not stated)	30	3	2	-4	6	1
O=C(NCCCn1ccnc1)C(=O)NCC1OCCCN1S(=O)(=O)c1ccc(Cl)cc1 (configuration not stated)	13	19	51*	-3	-8	-1
Cc1ccc(S(=O)(=O)N2CCOCC2)cc1C(=O)OCC(=O)c1ccc[nH]1	nt	nt	nt	nt	11	nt
COc1ccc(C(C(=O)NC2CCCC2)N(Cc2ccccc2)C(=O)c2nsc(Cl)c2Cl)cc1 (configuration not stated)	37	-7	8	21	4	3
O=C(Oc1ccc2ccc(=O)oc2c1)c1ccco1	-2	11	nt	64*	14	-4
Cc1ccnc(N/C=C(/NC(=O)c2ccccc2)C(=O)N/N=C\c2ccc(Cl)cc2)n1	nt	-7	nt	-6	3	15
CCc1nc(CN2CCCC(C(=O)c3ccc4c5c(cccc35)CC4)C2)c(C)[nH]1 (configuration not stated)	9	3	99*	22	-4	-10
S=C(NCCCc1ccccc1)Nc1ccccc1	3	nt	nt	nt	14	-37
COc1cccc(-c2nnc(NC(=O)c3ccc(Cl)s3)o2)c1	20	3	55*	34	14	35
CC(=O)/C(N=Nc1ccc2c(c1)OCO2)=C(\C)O	6	9	57*	4	19	14
O=C(Nc1ccc(N2CCCCCC2)cc1)c1ccccc1Cl	11	-22	57*	-5	16	-15
COc1ccc(C(=S)N2CCN(C)CC2)cc1	-14	-4	85*	-1	7	-3
COc1cc(-c2nnc(SCc3cccnc3)n2C)cc(OC)c1O	8	-11	-2	-17	6	6
COc1ccc(OC)c(NC(=O)CC2SC(=Nc3ccccc3)N(CCc3ccccn3)C2=O)c1 (configuration not stated)	17	6	55*	6	-1	6
CCOc1ccccc1-c1ccc(C(=O)NCc2ccccc2)o1	22	7	-3	-2	23	12
Cc1ccc2cc(CN(CCCN3CCOCC3)C(c3nnnn3Cc3ccco3)C(C)C)c(=O)[nH]c2c1C (configuration not stated)	nt	7	67*	-32	2	-2
